In PubChem BioAssay one finds outcome, potentiation and activation data, which are given here for 30 molecules.

A short description of assay [1]: nonspecific flux increase, KCNQ1-free cells – parental CHO cells, counter-screen for KCNQ1 potentiator project (AID 493006;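 active = duplicate-averaged activation above buffer control mean plus 5 SD of those controls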). As to conditions: parental CHO-K1 cells, FluxOR thallium flux, at 10 µM; stronger effect = higher value. A digest of the protocol:
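Assay system: Untransfected host CHO-K1 cells with FluxOR thallium dye | Probe or stimulus: Potassium/thallium depolarization pulse | Schedule: Overnight 37 °C plating, 90 min RT dye, 20 min compound | Detection: Kinetic thallium-flux fluorescence | Read-out: Max-minus-min fluorescence over baseline, percent of buffer-to-R-L3 span | Benchmarks: Low control buffer, high control R-L3 activator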

The target of assay [2] is Potassium voltage-gated channel subfamily KQT member 1 (Homo sapiens) (UniProt P51787). Briefly: enhancement of KCNQ1 channel thallium flux – FluxOR thallium flux, CHO cells, duplicates, confirmation (AID 493007).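 For outcome: cells depolarized by a potassium plus thallium sulfate stimulus after compound.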 As to conditions: KCNQ1 cell line, FluxOR thallium flux fluorescence, at 10 µM; stronger effect = higher value, % of reference activator effect, buffer zero. Summed up: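 Material: KCNQ1-expressing CHO cell line; Incubation: FluxOR dye loading 90 min, compound exposure 20 min, room temperature; Detection: FluxOR Tl+ flux fluorescence, 10 s baseline plus 110 s recording; Read-out: percent activation between buffer and R-L3 responses; Control set: buffer-only wells as 0% and R-L3 activator as 100%; Replication: duplicate wells per compound.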
Chain of Potassium voltage-gated channel subfamily KQT member 1 (Homo sapiens) (P51787 whole entry, looked up): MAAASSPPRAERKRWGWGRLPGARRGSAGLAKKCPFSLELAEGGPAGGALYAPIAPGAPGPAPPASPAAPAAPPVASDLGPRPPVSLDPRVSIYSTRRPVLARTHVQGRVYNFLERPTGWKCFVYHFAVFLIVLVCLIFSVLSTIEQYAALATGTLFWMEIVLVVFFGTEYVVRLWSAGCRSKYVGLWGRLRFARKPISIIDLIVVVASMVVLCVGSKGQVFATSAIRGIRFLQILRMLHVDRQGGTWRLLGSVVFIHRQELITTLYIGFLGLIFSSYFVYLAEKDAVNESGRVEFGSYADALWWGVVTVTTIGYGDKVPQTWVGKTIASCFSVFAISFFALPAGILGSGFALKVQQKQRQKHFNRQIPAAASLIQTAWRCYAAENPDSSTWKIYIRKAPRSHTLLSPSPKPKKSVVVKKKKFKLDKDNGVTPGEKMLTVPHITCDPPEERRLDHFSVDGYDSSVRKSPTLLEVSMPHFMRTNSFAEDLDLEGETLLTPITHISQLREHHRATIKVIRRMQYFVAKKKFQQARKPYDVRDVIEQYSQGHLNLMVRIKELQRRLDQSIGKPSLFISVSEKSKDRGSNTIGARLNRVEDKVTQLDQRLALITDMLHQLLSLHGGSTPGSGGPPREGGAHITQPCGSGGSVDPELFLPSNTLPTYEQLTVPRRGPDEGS

For assay [3], the target named is Potassium voltage-gated channel subfamily KQT member 2 (Rattus norvegicus) (UniProt O88943). Briefly: KCNQ2 thallium flux enhancement – KCNQ2-CHO-K1 cells, selectivity assay for KCNQ1 potentiator project (AID 493009;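 active = mean duplicate potentiation above the buffer control mean plus 5 SD of buffer wells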;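 note: assay conditions were tuned for KCNQ1 rather than KCNQ2 modulators; signal is max minus min fluorescence divided by baseline after thallium stimulus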). As to conditions: FluxOR thallium flux fluorescence, at 10 µM; stronger effect = higher value, scaled: buffer 0, activator control 100.
Chain of Potassium voltage-gated channel subfamily KQT member 2 (Rattus norvegicus) (O88943 whole entry, looked up): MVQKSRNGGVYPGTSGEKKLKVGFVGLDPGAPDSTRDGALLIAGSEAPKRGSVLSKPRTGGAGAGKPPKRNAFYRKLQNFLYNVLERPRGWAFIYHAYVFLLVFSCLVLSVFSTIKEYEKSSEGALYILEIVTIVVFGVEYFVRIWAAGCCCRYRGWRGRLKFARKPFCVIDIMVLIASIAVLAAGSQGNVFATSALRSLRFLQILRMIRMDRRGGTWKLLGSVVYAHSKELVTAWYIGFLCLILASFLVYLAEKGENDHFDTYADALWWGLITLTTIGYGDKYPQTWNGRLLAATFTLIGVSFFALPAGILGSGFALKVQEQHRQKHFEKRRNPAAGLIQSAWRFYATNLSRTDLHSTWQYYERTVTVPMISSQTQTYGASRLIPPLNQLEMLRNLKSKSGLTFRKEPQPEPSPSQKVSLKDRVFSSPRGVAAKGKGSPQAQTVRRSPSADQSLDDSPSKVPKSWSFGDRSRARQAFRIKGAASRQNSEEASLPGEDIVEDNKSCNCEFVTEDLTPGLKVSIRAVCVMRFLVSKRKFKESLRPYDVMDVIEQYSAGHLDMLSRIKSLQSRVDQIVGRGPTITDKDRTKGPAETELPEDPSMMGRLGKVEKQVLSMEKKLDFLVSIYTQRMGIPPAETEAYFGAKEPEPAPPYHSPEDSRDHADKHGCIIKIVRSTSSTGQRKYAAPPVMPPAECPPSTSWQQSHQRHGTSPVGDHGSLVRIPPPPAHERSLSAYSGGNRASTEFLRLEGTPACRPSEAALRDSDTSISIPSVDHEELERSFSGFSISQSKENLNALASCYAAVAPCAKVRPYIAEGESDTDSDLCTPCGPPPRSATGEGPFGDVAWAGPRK
For assay [4], the target named is Potassium voltage-gated channel subfamily KQT member 1 (Homo sapiens) (UniProt P51787). As to the kind of experiment: KCNQ1 activators by electrophysiology – IonWorks patch clamp, KCNQ1-CHO cells, orthogonal assay for KCNQ1 potentiator project, confirmation (AID 493184;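 active = current rise at least 3 SD above the untreated control mean in each of two repeat wells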). As to conditions: automated patch clamp current, at 10 µM; stronger effect = higher value. A digest of the protocol: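 assay system = KCNQ1-expressing CHO cells | medium = external bath solution at pH 7.4 | probe or stimulus = 2,000 ms depolarization, -90 to +40 mV | compound dosing = 10 µM final, single point | measured by = automated voltage clamp, amphotericin B perforated patch | measure = percent current increase versus pre-compound level | replication = duplicates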
(In general: In patch-clamp work, channel activity is measured electrically.)

In assay [5] the target is Potassium voltage-gated channel subfamily E member 1 (Homo sapiens) + Potassium voltage-gated channel subfamily KQT member 1 (Homo sapiens) (UniProt P15382+P51787). As to the kind of experiment: KCNQ1-E1 channel activation – thallium flux, CHO-K1 KCNQ1/E1 cells, selectivity assay for KCNQ1 potentiator project, confirmation (AID 493186;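 active = mean duplicate activation above the buffer control mean plus 5 SD of those controls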). As to conditions: FluxOR thallium flux, at 10 µM; stronger effect = higher value. Summed up:
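Test system – CHO-K1 cells with KCNQ1/E1 · Measured by – FluxOR Tl+ flux fluorescence, kinetic read · Controls – buffer low control, R-L3 high control · Times – dye 90 min, compound 20 min, room temperature · Replication – duplicate wells per compound · Doses – one test concentration · Evaluation – fluorescence rise relative to baseline, as percent of R-L3 response above buffer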

The source made the active and inactive calls.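 Rule for the calls, unless noted: active = potentiation averaged over duplicate wells exceeding buffer-only control mean by more than 3 SD; inactive = the rest.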

Chain of Potassium voltage-gated channel subfamily E member 1 (Homo sapiens) + Potassium voltage-gated channel subfamily KQT member 1 (Homo sapiens) (P51787 whole entry, looked up): as the sequence (P51787 whole entry, looked up) above

For `CC(=O)Nc1ccc(NC(=O)CSC2=NS(=O)(=O)c3cc(Cl)ccc3N2)cc1`, the result in assay [1], in assay [2], in assay [3], in assay [4] and in assay [5] was inactive.

Regarding `CN(C1CCCCC1)S(=O)(=O)c1ccc(NC(=S)NC(=O)c2cccs2)cc1`, the result in assay [1], in assay [4] and in assay [5] was inactive. Further, the potentiation in assay [2] is 30% (active); in assay [3], 155% (active).

As to `Cc1c(-c2nc(-c3ccncc3)no2)cccc1[N+](=O)[O-]`, the outcome in assay [1], in assay [3], in assay [4] and in assay [5] was inactive. Besides, the potentiation in assay [2] is 20% (active).

Turning to `CCCCCCOc1ccc(N2C(=O)CC(N3CCN(C(=O)c4ccco4)CC3)C2=O)cc1` (stereo not given), the result in assay [1], in assay [3], in assay [4] and in assay [5] was inactive. Further, the potentiation in assay [2] is 17.5% (active).

Regarding `O=C(NC(=S)NCCC1=CCCCC1)c1ccccc1Br`, the outcome in assay [1], in assay [4] and in assay [5] was inactive. Also, the results for the potentiation in assay [2] and in assay [3] were 47% (active) and 186% (active), respectively.

In the case of `Cc1cc(C)c2c(=O)n(CC(=O)Nc3ccc(Cl)cc3)sc2n1`, the result in assay [1], in assay [3], in assay [4] and in assay [5] was inactive. In addition, the potentiation in assay [2] was 25% (active).

Turning to `COc1cc(O)c2c(=O)c(-c3ccc(O[C@@H]4O[C@H](CO)[C@@H](O)[C@H](O)[C@H]4O)cc3)coc2c1`, the result in assay [1], in assay [2], in assay [3], in assay [4] and in assay [5] was inactive.

In the case of `Cc1ccc(OCCn2c(=S)[nH]c3ccccc32)c(C(C)C)c1`, the result in assay [1], in assay [3], in assay [4] and in assay [5] was inactive. For the same molecule, the potentiation in assay [2] was 119% (active).

`C=CCNC(=S)Nc1nc2c(cc1C(=O)OCC)CCCC2`: the result in assay [1], in assay [3], in assay [4] and in assay [5] was inactive. Further, the potentiation in assay [2] was 39% (active).

`O=S(=O)(Nc1cccnc1)c1ccc(Cl)cc1`: the outcome in assay [1], in assay [2], in assay [3], in assay [4] and in assay [5] was inactive.

Regarding `CCOC(=O)c1c(C)cccc1OCC(N)=O`, the result in assay [1], in assay [2], in assay [3], in assay [4] and in assay [5] was inactive.

With `O=C(COc1ccccc1)NC(=S)Nc1ccc(Br)cn1`, the result in assay [1] and in assay [4] was inactive. Also, the figures for the potentiation in assay [2] and in assay [3] were 41.5% (active) and 206% (active), respectively. Besides, in assay [5], the activation was 20.3% (active).

Take `Cc1ccc(NC(=O)Nc2ccc3c(c2)CCC3)cc1`: the outcome in assay [1], in assay [2], in assay [3], in assay [4] and in assay [5] was inactive.

On to `Cc1ccc(-n2ncc(C(=O)Nc3cc(Cl)cc(Cl)c3)c2C2CCNCC2)cc1C`, for which the result in assay [1], in assay [2], in assay [3], in assay [4] and in assay [5] was inactive.

As to `CC(=O)/C=C/c1ccc2ccccc2n1`, the result in assay [1], in assay [2], in assay [3], in assay [4] and in assay [5] was inactive.

`CCCC(=O)N(Cc1cccnc1)c1nc2c(OC)ccc(Cl)c2s1`: the result in assay [1], in assay [3], in assay [4] and in assay [5] was inactive. In addition, the potentiation in assay [2] is 51.5% (active).

On to `Cc1ccc(CNc2nc3c([nH]2)c(=O)n(C)c(=O)n3C)cc1`, for which the result in assay [1], in assay [2], in assay [3], in assay [4] and in assay [5] was inactive.

For the molecule `CCN(CC)CCCNC(=O)c1c(O)c2cc(F)cc3c2n(c1=O)C(C)CC3` (stereo not given), the outcome in assay [1], in assay [2], in assay [3], in assay [4] and in assay [5] was inactive.

For `COc1cc(-c2noc(C)c2-c2ccc(N(C)C)nc2)cc(OC)c1OC`, the result in assay [1], in assay [2], in assay [3], in assay [4] and in assay [5] was inactive.

For `O=C(CC1(O)C(=O)N(Cc2ccccc2)c2ccccc21)c1ccncc1` (stereo not given), the outcome in assay [1], in assay [4] and in assay [5] was inactive. Besides, the potentiation is 27.5% (active) in assay [2] and 146% (active) in assay [3].

Turning to `O=C(CSc1nnc(-c2ccco2)o1)Nc1cccc([N+](=O)[O-])c1`, the outcome in assay [1], in assay [2], in assay [3], in assay [4] and in assay [5] was inactive.

As to `CCOC(=O)N1CCN(C(=S)NC(=O)c2ccc(Br)cc2)CC1`, the outcome in assay [1], in assay [2], in assay [3], in assay [4] and in assay [5] was inactive.

On to `CNC(=O)CC1C(=O)N(c2ccc(Cl)cc2)C(=S)N1CCc1ccc(OC)c(OC)c1` (stereo not given), for which the outcome in assay [1], in assay [2], in assay [3], in assay [4] and in assay [5] was inactive.

In the case of `O=C(Nc1nc(-c2cc(F)ccc2F)cs1)c1ccccn1`, the outcome in assay [1], in assay [2], in assay [3], in assay [4] and in assay [5] was inactive.

As for `Cc1ccc(-c2ccc(/C=C3\C(=O)ON=C3c3ccccc3)o2)c([N+](=O)[O-])c1`, the result in assay [1], in assay [3], in assay [4] and in assay [5] was inactive. Besides, the potentiation in assay [2] was 29% (active).

As for `O=C1C(=O)N(CCCc2ccccc2)c2ccccc21`, the result in assay [1], in assay [2], in assay [3], in assay [4] and in assay [5] was inactive.

For `O=C(Nc1ccc(N2CCCC(O)C2)cc1)c1snc2c(=O)[nH]cnc12` (stereo not given), the outcome in assay [1], in assay [2], in assay [3], in assay [4] and in assay [5] was inactive.

Consider `COC(=O)c1ccccc1NC(=S)NC(=O)c1ccc(C)cc1`, for which the result in assay [1], in assay [2], in assay [3], in assay [4] and in assay [5] was inactive.

Turning to `COc1ccccc1C(=O)NNC(=O)C(=O)NC(C)C`, the outcome in assay [1], in assay [2], in assay [3], in assay [4] and in assay [5] was inactive.

Turning to `Cc1ccc2nc(C3CCN(S(=O)(=O)c4ccc5ccccc5c4)CC3)[nH]c2c1`, the outcome in assay [1], in assay [2], in assay [3], in assay [4] and in assay [5] was inactive.
